≈ marks a conversion by molar mass, not a printed value. Numbered stars: 1 amine (or outer) side, 2 acyl side, 3 side chain; on linkers, the order of the positions; unused ones are H or OH. Bridge positions count the residues as written; N and C are the ends. Square brackets hold non-standard residues; d marks the D form. Peptide text beside a SMILES is read from it. Gln(3R-OH) = NC(=O)C[C@@H](O)[C@H](N)C(=O)O; X1 = CCCCCCCCCCCCC[C@H](CC(=O)[*:1])O[*:2]; Pro(3S-OH) = O=C(O)[C@H]1NCC[C@@H]1O; d(aThr) = C[C@@H](O)[C@@H](N)C(=O)O; Hyp = O=C(O)[C@@H]1C[C@@H](O)CN1; Orn = NCCC[C@H](N)C(=O)O
Assays:
Candida albicans [1] = assay: In vitro antifungal activity against Candida albicans FP579 by agar dilution method using Sabouraud Dextrose agar.; format: functional
Method in brief: (§1)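 Agar dilution on Sabouraud Dextrose agar. MIC taken as the lowest concentration that inhibits visible growth.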

Candida albicans [2] = assay: In vitro Antifungal activity against Candida albicans FP633 by agar dilution method using Sabouraud Dextrose agar.; format: functional; method in brief: as §1
[3] = tested on: Meyerozyma guilliermondii; assay: In vitro antifungal activity against Candida guilliermondii FP587 by agar dilution method using Sabouraud Dextrose agar.; format: functional; method in brief: as §1
Candida parapsilosis = assay: In vitro antifungal activity against Candida parapsilosis 15001 by agar dilution method using Sabouraud Dextrose agar.; format: functional; details: Lodderomyces parapsilosis; method in brief: as §1
Candida tropicalis = assay: In vitro antifungal activity against Candida tropicalis 8001 by agar dilution method using Sabouraud Dextrose agar.; format: functional; method in brief: as §1
Mus musculus [4] = species: Mus musculus; assay: Ability to hemolyze ICR mouse RBCs at 1 mg/mL using microtiter red blood cell hemolysis assay.
Mus musculus [5] = assay: Compound was evaluated in vivo for antifungal activity and efficacy in disseminated murine candidiasis was determined; format: functional
Candida albicans [6] = assay: In vitro antifungal activity against Candida albicans FP633 by agar dilution method using Sabouraud Dextrose agar; format: functional; method in brief: as §1
Candida albicans [7] = assay: Compound was evaluated in vivo for antifungal activity and efficacy in disseminated murine candidiasis caused by candida albicans FP633; format: functional
[8] = Candida tropicalis, read-out: MIC

| SMILES | MIC (Candida albicans [1]) [µg/mL] | MIC (Candida albicans [2]) [µg/mL] | MIC [3] [µg/mL] | MIC (Candida parapsilosis) [µg/mL] | MIC (Candida tropicalis) [µg/mL] | MIC (Candida tropicalis; [8]) [µg/mL] | Hemolytic activity (Mus musculus [4]) [%] | ED50 (Mus musculus [5]) [mg/kg] | MIC (Candida albicans [6]) [µg/mL] | ED50 (Candida albicans [7]) [mg/kg] |
| --- | --- | --- | --- | --- | --- | --- | --- | --- | --- | --- |
| CCCCCCCCCCCCC[C@@H]1CC(=O)N[C@@H]([C@@H](C)O)C(=O)N[C@H](C)C(=O)N[C@@H](Cc2ccc(O)c(NC(=O)CCN)c2)C(=O)N[C@@H](C(C)C)C(=O)N2C[C@H](O)C[C@H]2C(=O)N[C@@H]([C@@H](C)O)C(=O)N[C@@H]([C@@H](C)O)C(=O)N2CC[C@H](O)[C@H]2C(=O)N[C@@H]([C@H](O)CC(N)=O)C(=O)NCC(=O)N[C@@H]([C@@H](C)O)C(=O)N[C@@H](CCCN)C(=O)O1 | 1.56 (≈ 0.963 µM) | 0.78 (≈ 0.482 µM) | 0.78 (≈ 0.482 µM) | 0.78 (≈ 0.482 µM) | 1.56 (≈ 0.963 µM) | 1.56 (≈ 0.963 µM) | 49 |  |  |  |
| CCCCCCCCCCCCC[C@H](CC(=O)N[C@@H](C(=O)N[C@H](C)C(=O)N[C@@H](Cc1ccc(O)c(N)c1)C(=O)N[C@H](C(=O)N1C[C@H](O)C[C@H]1C(=O)N[C@@H](C(=O)N[C@H](C(=O)N1CC[C@H](O)[C@H]1C(=O)N[C@H](C(=O)NCC(=O)N[C@@H](C(N)=O)[C@@H](C)O)[C@H](O)CC(N)=O)[C@@H](C)O)[C@@H](C)O)C(C)C)[C@@H](C)O)OC(=O)[C@@H](C)CCCN | 1.56 (≈ 0.997 µM) | 0.78 (≈ 0.498 µM) | 0.78 (≈ 0.498 µM) | 1.56 (≈ 0.997 µM) | 1.56 (≈ 0.997 µM) | 1.56 (≈ 0.997 µM) | 100 |  |  |  |
| CCCCCCCCCCCCC[C@H](CC(=O)N[C@@H](C(=O)N[C@H](C)C(=O)N[C@@H](Cc1ccc(O)c([N+](=O)[O-])c1)C(=O)N[C@H](C(=O)N1C[C@H](O)C[C@H]1C(=O)N[C@@H](C(=O)N[C@H](C(=O)N1CC[C@H](O)[C@H]1C(=O)N[C@H](C(=O)NCC(=O)N[C@@H](C(N)=O)[C@@H](C)O)[C@H](O)CC(N)=O)[C@@H](C)O)[C@@H](C)O)C(C)C)[C@@H](C)O)OC(=O)[C@@H](C)CCCN | 0.78 (≈ 0.489 µM) | 0.39 (≈ 0.245 µM) | 0.78 (≈ 0.489 µM) | 0.78 (≈ 0.489 µM) | 0.78 (≈ 0.489 µM) | 0.78 (≈ 0.489 µM) | 100 | 0.45 |  |  |
| CCCCCCCCCCCCC[C@H](CC(=O)N[C@@H](C(=O)N[C@H](C)C(=O)N[C@@H](Cc1ccc(O)cc1)C(=O)N[C@H](C(=O)N1C[C@H](O)C[C@H]1C(=O)N[C@@H](C(=O)N[C@H](C(=O)N1CC[C@H](O)[C@H]1C(=O)N[C@H](C(=O)NCC(=O)N[C@@H](C(N)=O)[C@@H](C)O)[C@H](O)CC(N)=O)[C@@H](C)O)[C@@H](C)O)C(C)C)[C@@H](C)O)OC(=O)[C@@H](C)CCCNC(C)=O | 0.78 (≈ 0.49 µM) | 0.39 (≈ 0.245 µM) | 0.78 (≈ 0.49 µM) | 1.56 (≈ 0.98 µM) | 1.56 (≈ 0.98 µM) | 1.56 (≈ 0.98 µM) | 5 |  |  |  |
| CCCCCCCCCCCCC[C@H](CC(=O)N[C@@H](C(=O)N[C@H](C)C(=O)N[C@@H](Cc1ccc(O)c(Cl)c1)C(=O)N[C@H](C(=O)N1C[C@H](O)C[C@H]1C(=O)N[C@@H](C(=O)N[C@H](C(=O)N1CC[C@H](O)[C@H]1C(=O)N[C@H](C(=O)NCC(=O)N[C@@H](C(N)=O)[C@@H](C)O)[C@H](O)CC(N)=O)[C@@H](C)O)[C@@H](C)O)C(C)C)[C@@H](C)O)OC(=O)[C@@H](C)CCCN | 0.78 (≈ 0.492 µM) | 0.39 (≈ 0.246 µM) | 0.78 (≈ 0.492 µM) | 0.78 (≈ 0.492 µM) | 0.78 (≈ 0.492 µM) | 0.78 (≈ 0.492 µM) | 97 |  |  |  |
| CCCCCCCCCCCCC[C@H](CC(=O)N[C@@H](C(=O)N[C@H](C)C(=O)N[C@@H](Cc1ccc(O)c(NC(=O)CCN)c1)C(=O)N[C@H](C(=O)N1C[C@H](O)C[C@H]1C(=O)N[C@@H](C(=O)N[C@H](C(=O)N1CC[C@H](O)[C@H]1C(=O)N[C@H](C(=O)NCC(=O)N[C@@H](C(N)=O)[C@@H](C)O)[C@H](O)CC(N)=O)[C@@H](C)O)[C@@H](C)O)C(C)C)[C@@H](C)O)OC(=O)[C@@H](C)CCCNC(C)=O.Cl | 1.56 | 1.56 | 1.56 | 1.56 | 1.56 | 1.56 | 23 |  |  |  |
| CCCCCCCCCCCCC[C@@H]1CC(=O)N[C@H]([C@@H](C)O)C(=O)N[C@H](C)C(=O)N[C@@H](Cc2ccc(O)cc2)C(=O)N[C@@H](C(C)C)C(=O)N2C[C@H](O)C[C@H]2C(=O)N[C@H]([C@@H](C)O)C(=O)N[C@@H]([C@@H](C)O)C(=O)N2CC[C@H](O)[C@H]2C(=O)N[C@@H]([C@H](O)CC(N)=O)C(=O)NCC(=O)N[C@H]([C@@H](C)O)C(=O)N[C@@H](CCCN)C(=O)O1 [FR-901469] ([d(aThr)][dA]YV[Hyp][d(aThr)]T[Pro(3S-OH)][Gln(3R-OH)]G[d(aThr)][Orn]; linker N-C via X1) | 0.39 (≈ 0.254 µM) |  | 0.39 (≈ 0.254 µM) | 0.39 (≈ 0.254 µM) | 0.39 (≈ 0.254 µM) | 0.39 (≈ 0.254 µM) | 100 |  | 0.39 (≈ 0.254 µM) | 0.88 |
